Source: ChEMBL document CHEMBL1129554, “6-Substituted and 5,6-disubstituted derivatives of uridine: stereoselective synthesis, interaction with uridine phosphorylase, and in vitro antitumor activity” (J Med Chem, 1996)
In brackets after ≈: the same amount, converted by molar mass.

Experiments:
K562 = assay: In vitro antitumor activity in K-562 cell lines; assay type: functional, cell-based; details: Homo sapiens
Outline: (§1)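 Cytotoxicity was measured as inhibition of [¹⁴C]-L-leucine incorporation into protein. Triplicate cultures held 2 × 10⁴ cells/well, or 10⁵ PHA-stimulated peripheral blood lymphocytes, in RPMI 1640 with 10% FCS, 5% CO₂, 37 °C. Label (0.5 µCi/mL) was present for the final 24 h of a 3-day culture (4 days for PHA-Ly). Protein was precipitated with perchloric acid and counted. IC50 (µg/mL) was taken from dose-response curves.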

U-937 = assay: In vitro antitumor activity in U-937 cell lines; assay type: functional, cell-based; details: Homo sapiens; outline: as §1
[1] = Efficacy was determined as ratio of Vmax to that of Km; assay type: ADME
Outline: (§2)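 Homogeneous E. coli uridine phosphorylase in 50 mM phosphate buffer at 37 °C. pH 6 was used for 5-fluoro analogues and pH 7.5 for the others, so the neutral form predominates. Phosphorolysis was followed spectrophotometrically as the decrease in absorbance, 285 nm for 5-fluoro and 280 nm for the rest. Initial rates were taken over 20 s. Apparent Km and Vmax came from a Wilkinson fit, and efficacy = Vmax/Km.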

PHA-Ly = assay: IIn vitro antitumor activity in PHA-Ly cell lines; assay type: functional, cell-based; details: Homo sapiens; outline: as §1
MOLT-3 = assay: In vitro antitumor activity in MOLT-3 cell lines; assay type: functional, cell-based; details: Homo sapiens; outline: as §1
[2] = Catalytical constant (app Km)of the compound was evaluated at pH 6; assay type: ADME; details: read-out: Km app; outline: as §2
[3] = Catalytical constant (Vmax) was evaluated; assay type: ADME; outline: as §2
IM-9 = assay: In vitro antitumor activity in IM-9 cell lines; assay type: functional, cell-based; details: Homo sapiens; outline: as §1
[4] = Catalytical constant (app Km)of the compound was evaluated at pH 7.5; assay type: ADME; details: read-out: Km app; outline: as §2

Row | SMILES | IC50 (K562) | IC50 (U-937) | Efficacy [1] | IC50 (PHA-Ly) | IC50 (MOLT-3) | Km [2] | Vmax [3] | IC50 (IM-9) | Km [4]
1 | O=c1[nH]c(=O)n([C@@H]2O[C@H](CO)[C@@H](O)[C@H]2O)c(CF)c1F | > 10 µg/mL | 3.7 µg/mL (≈ 12.6 µM) | 0.06 | 4.5 µg/mL (≈ 15.3 µM) | 3.5 µg/mL (≈ 11.9 µM) | 979 µM | 57 uM min-1 (mg of protein)-1 | > 10 µg/mL | 
2 | CCCc1cc(=O)[nH]c(=O)n1C1O[C@H](CO)[C@@H](O)[C@H]1O (some centres undefined) |  |  | 0.03 |  |  |  | 40 uM min-1 (mg of protein)-1 |  | 1150 µM
3 | O=c1cc(CF)n(C2O[C@H](CO)[C@@H](O)[C@H]2O)c(=O)[nH]1 (some centres undefined) | > 10 µg/mL | > 10 µg/mL | 0.99 | > 10 µg/mL | > 10 µg/mL |  | 297 uM min-1 (mg of protein)-1 | 9.9 µg/mL (≈ 35.8 µM) | 300 µM
4 | O=c1[nH]c(=O)n(C2O[C@H](CO)[C@@H](O)[C@H]2O)c(CO)c1F (some centres undefined) | 4.9 µg/mL (≈ 16.8 µM) | 3.7 µg/mL (≈ 12.7 µM) | 0.09 | 2.8 µg/mL (≈ 9.58 µM) | 1.2 µg/mL (≈ 4.11 µM) | 4000 µM | 370 uM min-1 (mg of protein)-1 | 3 µg/mL (≈ 10.3 µM) | 
5 | O=c1cc(CO)n(C2O[C@H](CO)[C@@H](O)[C@H]2O)c(=O)[nH]1 (some centres undefined) | > 10 µg/mL | > 10 µg/mL | 0.53 | 98 µg/mL (≈ 357 µM) | > 10 µg/mL |  | 254 uM min-1 (mg of protein)-1 | > 10 µg/mL | 476 µM
6 | CCc1cc(=O)[nH]c(=O)n1C1O[C@H](CO)[C@@H](O)[C@H]1O (some centres undefined) |  |  | 0.15 |  |  |  | 175 uM min-1 (mg of protein)-1 |  | 1200 µM
7 | Cc1c(F)c(=O)[nH]c(=O)n1C1O[C@H](CO)[C@@H](O)[C@H]1O (some centres undefined) | > 10 µg/mL | > 10 µg/mL | 0.05 | > 10 µg/mL | > 10 µg/mL | 1360 µM | 67 uM min-1 (mg of protein)-1 | > 10 µg/mL | 
8 | O=c1[nH]c(=O)n([C@@H]2O[C@H](CO)[C@@H](O)[C@H]2O)cc1F [5-FLUOROURIDINE] | 0.026 µg/mL (≈ 0.0992 µM) | < 0.01 µg/mL | 2.1 | < 0.1 µg/mL | < 0.01 µg/mL | 152 µM | 323 uM min-1 (mg of protein)-1 | < 0.01 µg/mL | 
9 | O=c1[nH]cc(F)c(=O)[nH]1 [FLUOROURACIL] | 4.3 µg/mL (≈ 33.1 µM) | 0.5 µg/mL (≈ 3.84 µM) |  | 1.4 µg/mL (≈ 10.8 µM) | 1.2 µg/mL (≈ 9.23 µM) |  |  | 0.34 µg/mL (≈ 2.61 µM) | 
